Experimental data taken from ChEMBL document CHEMBL1153792, “Synthesis, characterization and evaluation of antibacterial activity of some thiazolo[3,2-b][1,2,4]triazole incorporating diphenylsulfone moieties” (2009).
≈ marks a conversion by molar mass, not a printed value.

Assays:
Type in all cases: functional
Bacillus cereus = assay: Antimicrobial activity against Bacillus cereus ATCC 14579 after 18 to 24 hrs by liquid broth method
Method in brief: (§1)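 Serial twofold dilution in Mueller–Hinton broth in 96-well format. Compounds were dissolved in DMSO and tested at final levels of 1024, 512, 256, 128, 64, 32, 16, 8, 4 and 2. Inoculum was a 0.5 McFarland suspension. Plates were incubated at 37 °C for 18–24 h. MIC was read by eye as the lowest concentration clearly inhibiting growth.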

Pseudomonas aeruginosa = assay: Antimicrobial activity against Pseudomonas aeruginosa ATCC 9027 after 18 to 24 hrs by liquid broth method; method in brief: as §1
Escherichia coli = assay: Antimicrobial activity against Escherichia coli ATCC 11775 after 18 to 24 hrs by liquid broth method; method in brief: as §1
Staphylococcus aureus = assay: Antimicrobial activity against Staphylococcus aureus ATCC 12600 after 18 to 24 hrs by liquid broth method; method in brief: as §1
[1] = system: Staphylococcus epidermidis; assay: Antimicrobial activity against Staphylococcus epidermidis ATCC 14990 after 18 to 24 hrs by liquid broth method; method in brief: as §1
Acinetobacter baumannii = assay: Antimicrobial activity against Acinetobacter baumannii ATCC 19606 after 18 to 24 hrs by liquid broth method; method in brief: as §1
Citrobacter freundii = assay: Antimicrobial activity against Citrobacter freundii ATCC 8090 after 18 to 24 hrs by liquid broth method; method in brief: as §1
Enterococcus faecalis = assay: Antimicrobial activity against Enterococcus faecalis ATCC 19433 after 18 to 24 hrs by liquid broth method; method in brief: as §1

Row | SMILES | MIC (Bacillus cereus) | MIC (Pseudomonas aeruginosa) | MIC (Escherichia coli) | MIC (Staphylococcus aureus) | MIC [1] | MIC (Acinetobacter baumannii) | MIC (Citrobacter freundii) | MIC (Enterococcus faecalis)
1 | O=C(CSc1nnc(-c2ccc(S(=O)(=O)c3ccccc3)cc2)[nH]1)c1ccccc1 | 128 µg/mL (≈ 294 µM) | 128 µg/mL (≈ 294 µM) | 64 µg/mL (≈ 147 µM) | 64 µg/mL (≈ 147 µM) | 64 µg/mL (≈ 147 µM) | 64 µg/mL (≈ 147 µM) | 128 µg/mL (≈ 294 µM) | 256 µg/mL (≈ 588 µM)
2 | O=S(=O)(c1ccc(Cl)cc1)c1ccc(-c2nc3scc(-c4ccc(Br)cc4)n3n2)cc1 | > 1020 µg/mL | > 1020 µg/mL | > 1020 µg/mL | 512 µg/mL (≈ 964 µM) | > 1020 µg/mL | 128 µg/mL (≈ 241 µM) | > 1020 µg/mL | > 1020 µg/mL
3 | O=C(CSc1nnc(-c2ccc(S(=O)(=O)c3ccc(Br)cc3)cc2)[nH]1)c1ccc(Br)cc1 | 256 µg/mL (≈ 431 µM) | 128 µg/mL (≈ 216 µM) | 64 µg/mL (≈ 108 µM) | 128 µg/mL (≈ 216 µM) | 64 µg/mL (≈ 108 µM) | 64 µg/mL (≈ 108 µM) | 128 µg/mL (≈ 216 µM) | 128 µg/mL (≈ 216 µM)
4 | O=S(=O)(c1ccc(Br)cc1)c1ccc(-c2nc3scc(-c4ccccc4)n3n2)cc1 | 256 µg/mL (≈ 516 µM) | 128 µg/mL (≈ 258 µM) | 64 µg/mL (≈ 129 µM) | 128 µg/mL (≈ 258 µM) | 64 µg/mL (≈ 129 µM) | 64 µg/mL (≈ 129 µM) | 128 µg/mL (≈ 258 µM) | 256 µg/mL (≈ 516 µM)
5 | O=C(CSc1nnc(-c2ccc(S(=O)(=O)c3ccccc3)cc2)[nH]1)c1ccc(Br)cc1 | 512 µg/mL (≈ 995 µM) | 512 µg/mL (≈ 995 µM) | 512 µg/mL (≈ 995 µM) | 512 µg/mL (≈ 995 µM) | 512 µg/mL (≈ 995 µM) | 512 µg/mL (≈ 995 µM) | 512 µg/mL (≈ 995 µM) | 512 µg/mL (≈ 995 µM)
6 | O=S(=O)(c1ccc(Br)cc1)c1ccc(-c2nc3scc(-c4ccc(Br)cc4)n3n2)cc1 | 256 µg/mL (≈ 445 µM) | 128 µg/mL (≈ 222 µM) | 64 µg/mL (≈ 111 µM) | 128 µg/mL (≈ 222 µM) | 64 µg/mL (≈ 111 µM) | 64 µg/mL (≈ 111 µM) | 128 µg/mL (≈ 222 µM) | 256 µg/mL (≈ 445 µM)
7 | O=S(=O)(c1ccccc1)c1ccc(-c2nc3scc(-c4ccccc4)n3n2)cc1 | 512 µg/mL (≈ 1230 µM) | 128 µg/mL (≈ 307 µM) | 64 µg/mL (≈ 153 µM) | 128 µg/mL (≈ 307 µM) | 64 µg/mL (≈ 153 µM) | 64 µg/mL (≈ 153 µM) | 128 µg/mL (≈ 307 µM) | 512 µg/mL (≈ 1230 µM)
8 | O=S(=O)(c1ccc(Br)cc1)c1ccc(-c2nnc(S)[nH]2)cc1 | 64 µg/mL (≈ 161 µM) | 128 µg/mL (≈ 323 µM) | 64 µg/mL (≈ 161 µM) | 64 µg/mL (≈ 161 µM) | 256 µg/mL (≈ 646 µM) | 64 µg/mL (≈ 161 µM) | 128 µg/mL (≈ 323 µM) | 256 µg/mL (≈ 646 µM)
9 | O=C(CSc1nnc(-c2ccc(S(=O)(=O)c3ccc(Br)cc3)cc2)[nH]1)c1ccccc1 | 128 µg/mL (≈ 249 µM) | 128 µg/mL (≈ 249 µM) | 64 µg/mL (≈ 124 µM) | 128 µg/mL (≈ 249 µM) | 64 µg/mL (≈ 124 µM) | 64 µg/mL (≈ 124 µM) | 128 µg/mL (≈ 249 µM) | 256 µg/mL (≈ 498 µM)
10 | O=C(CSc1nnc(-c2ccc(S(=O)(=O)c3ccc(Cl)cc3)cc2)[nH]1)c1ccccc1 | 64 µg/mL (≈ 136 µM) | 64 µg/mL (≈ 136 µM) | 64 µg/mL (≈ 136 µM) | 64 µg/mL (≈ 136 µM) | 64 µg/mL (≈ 136 µM) | 64 µg/mL (≈ 136 µM) | 128 µg/mL (≈ 272 µM) | 256 µg/mL (≈ 545 µM)
11 | O=C(CSc1nnc(-c2ccc(S(=O)(=O)c3ccc(Cl)cc3)cc2)[nH]1)c1ccc(Br)cc1 | 64 µg/mL (≈ 117 µM) | 64 µg/mL (≈ 117 µM) | 64 µg/mL (≈ 117 µM) | 64 µg/mL (≈ 117 µM) | 64 µg/mL (≈ 117 µM) | 64 µg/mL (≈ 117 µM) | 128 µg/mL (≈ 233 µM) | 256 µg/mL (≈ 466 µM)
12 | O=S(=O)(c1ccc(Cl)cc1)c1ccc(-c2nc3scc(-c4ccccc4)n3n2)cc1 | > 1020 µg/mL | > 1020 µg/mL | 1020 µg/mL (≈ 2270 µM) | > 1020 µg/mL | > 1020 µg/mL | 512 µg/mL (≈ 1130 µM) | > 1020 µg/mL | > 1020 µg/mL
13 | O=S(=O)(c1ccccc1)c1ccc(-c2nc3scc(-c4ccc(Br)cc4)n3n2)cc1 | 128 µg/mL (≈ 258 µM) | 128 µg/mL (≈ 258 µM) | 64 µg/mL (≈ 129 µM) | 128 µg/mL (≈ 258 µM) | 64 µg/mL (≈ 129 µM) | 64 µg/mL (≈ 129 µM) | 128 µg/mL (≈ 258 µM) | 256 µg/mL (≈ 516 µM)
14 | O=S(=O)(c1ccc(Cl)cc1)c1ccc(-c2nnc(S)[nH]2)cc1 | 1020 µg/mL (≈ 2910 µM) | 1020 µg/mL (≈ 2910 µM) | 1020 µg/mL (≈ 2910 µM) | 1020 µg/mL (≈ 2910 µM) | 1020 µg/mL (≈ 2910 µM) | 256 µg/mL (≈ 728 µM) | > 1020 µg/mL | > 1020 µg/mL
15 | O=S(=O)(c1ccccc1)c1ccc(-c2nnc(S)[nH]2)cc1 | 1020 µg/mL (≈ 3230 µM) | > 1020 µg/mL | 512 µg/mL (≈ 1610 µM) | 512 µg/mL (≈ 1610 µM) | > 1020 µg/mL | 256 µg/mL (≈ 807 µM) | > 1020 µg/mL | > 1020 µg/mL
16 | CC1(C)S[C@@H]2[C@H](NC(=O)[C@H](N)c3ccccc3)C(=O)N2[C@H]1C(=O)O [AMPICILLIN] |  |  |  | 0.5 µg/mL (≈ 1.43 µM) | 0.064 µg/mL (≈ 0.183 µM) |  | 2 µg/mL (≈ 5.72 µM) | 0.5 µg/mL (≈ 1.43 µM)
17 | CN(C)[C@@H]1C(O)=C(C(N)=O)C(=O)[C@@]2(O)C(O)=C3C(=O)c4c(O)cccc4[C@@](C)(O)[C@H]3C[C@@H]12 [TETRACYCLINE] | 0.094 µg/mL (≈ 0.212 µM) | 12 µg/mL (≈ 27 µM) | 1.5 µg/mL (≈ 3.38 µM) | 0.19 µg/mL (≈ 0.428 µM) | 24 µg/mL (≈ 54 µM) | 1.5 µg/mL (≈ 3.38 µM) | 1 µg/mL (≈ 2.25 µM) | 32 µg/mL (≈ 72 µM)
